Data from paper PMC11847724 (Neoplasia (New York, N.Y.), 2025).
Like-named read-outs stand apart in the source and are kept apart here.

Tested on: participants with advanced or metastatic solid tumors
Type: in vivo, human
Procedure, shortened: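 Open-label, first-in-human 3 + 3 escalation in adults with recurrent, locally advanced or metastatic solid tumors lacking standard therapy. Test compound was given orally once daily from 25 up to 700 mg/day (modified Fibonacci steps) in 28-day cycles for 6 to 8 cycles, with no intrapatient escalation. The safety population was everyone dosed at least once. AEs were coded by MedDRA and graded by NCI CTCAE v4.03. DLT was assessed in cycle 1, and MTD was the highest dose with DLT in under one-third of a cohort.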

CNC(=O)c1ccccc1Nc1nc(Nc2ccc3c(c2OC)CCC[C@H](N2CCN(CCO)CC2)C3)ncc1Cl [ESK-440]
4 (13) Number (%) of participants: Deaths (Overall (N = 32))
500 mg/day: maximum tolerated dose (MTD) (oral, 28-day cycle, DLT in cycle 1)
4 (80) Number (%) of participants: AE: Fatigue (700 mg/day (n = 5)) | Grade 3-5 AE (700 mg/day (n = 5))
25%: AE diarrhea (Overall (N = 32))
53%: AE fatigue (Overall (N = 32)) | AE nausea (Overall (N = 32))
1 (17) Number (%) of participants: AE: Cough (500 mg/day (n = 6)) | Grade 3-5 AE (500 mg/day (n = 6)) | Other serious AEs (500 mg/day (n = 6))
2 (40) Number (%) of participants: AE: Decreased appetite (700 mg/day (n = 5)) | Withdrawn from treatment due to AE (700 mg/day (n = 5))
3 (100) Number (%) of participants: Any AE (25 mg/day (n = 3)) | Grade 3-5 AE (25 mg/day (n = 3)) | Any AE (150 mg/day (n = 3)) | Treatment-related AE (150 mg/day (n = 3))
no clinically significant changes: changes in vital signs, ECG findings, physical exam findings, pulmonary function tests (during the study)
13 participants: decline in ECOG performance status (from baseline)
47%: grade 3+ AEs (Overall (N = 32))
22%: withdrew from treatment due to AEs (Overall (N = 32))
1 (20) Number (%) of participants: AE: Diarrhea (700 mg/day (n = 5)) | AE: Edema peripheral (700 mg/day (n = 5)) | Deaths (700 mg/day (n = 5))
3 (75) Number (%) of participants: AE: Fatigue (100 mg/day (n = 4)) | AE: Fatigue (250 mg/day (n = 4)) | AE: Nausea (250 mg/day (n = 4)) | AE: Vomiting (250 mg/day (n = 4)) | Treatment-related AE (350 mg/day (n = 4))
None: deaths considered by investigators related to ESK-440 (4 deaths during study)
12 (38) Number (%) of participants: AE: Vomiting (Overall (N = 32))
6 (100) Number (%) of participants: Any AE (500 mg/day (n = 6))
5 (16) Number (%) of participants: AE: Cough (Overall (N = 32)) | AE: Edema peripheral (Overall (N = 32))
6 (19) Number (%) of participants: AE: Pyrexia (Overall (N = 32))
97%: at least 1 AE (Overall (N = 32))
2 (33) Number (%) of participants: AE: Decreased appetite (500 mg/day (n = 6)) | AE: Diarrhea (500 mg/day (n = 6)) | AE: Fatigue (500 mg/day (n = 6)) | AE: Pyrexia (500 mg/day (n = 6)) | Withdrawn from treatment due to AE (500 mg/day (n = 6))
grade 3 nausea: nature of the DLT (all 3 cases, considered related to ESK-440)
3 (60) Number (%) of participants: AE: Vomiting (700 mg/day (n = 5))
38%: AE vomiting (Overall (N = 32))
15 (47) Number (%) of participants: Grade 3-5 AE (Overall (N = 32))
No patient: QTcF value meeting protocol-defined DLT criterion (>500 msec) (in vivo)
4: deaths reported during the study (Overall (N = 32))
5 (100) Number (%) of participants: AE: Nausea (700 mg/day (n = 5)) | Any AE (700 mg/day (n = 5)) | Treatment-related AE (700 mg/day (n = 5))
16%: AE cough (Overall (N = 32)) | AE peripheral edema (Overall (N = 32))
9 (28) Number (%) of participants: AE: Decreased appetite (Overall (N = 32)) | Other serious AEs (Overall (N = 32))
2 (50) Number (%) of participants: Grade 3-5 AE (100 mg/day (n = 4)) | Other serious AEs (100 mg/day (n = 4)) | Treatment-related AE (100 mg/day (n = 4)) | AE: Decreased appetite (250 mg/day (n = 4)) | AE: Diarrhea (250 mg/day (n = 4)) | AE: Edema peripheral (250 mg/day (n = 4)) | AE: Decreased appetite (350 mg/day (n = 4)) | AE: Fatigue (350 mg/day (n = 4)) | AE: Nausea (350 mg/day (n = 4)) | Grade 3-5 AE (350 mg/day (n = 4))
1 participants: participants reporting a DLT (500 mg/day treatment group)
2 participants: participants reporting a DLT (700 mg/day treatment group)
19%: AE pyrexia (Overall (N = 32))
1 (33) Number (%) of participants: AE: Cough (25 mg/day (n = 3)) | AE: Diarrhea (25 mg/day (n = 3)) | AE: Nausea (25 mg/day (n = 3)) | Deaths (25 mg/day (n = 3)) | Treatment-related AE (25 mg/day (n = 3)) | Withdrawn from treatment due to AE (25 mg/day (n = 3)) | AE: Fatigue (50 mg/day (n = 3)) | AE: Nausea (50 mg/day (n = 3)) | AE: Pyrexia (50 mg/day (n = 3)) | Grade 3-5 AE (50 mg/day (n = 3)) | Other serious AEs (50 mg/day (n = 3)) | Treatment-related AE (50 mg/day (n = 3)) | AE: Cough (150 mg/day (n = 3)) | AE: Decreased appetite (150 mg/day (n = 3)) | AE: Diarrhea (150 mg/day (n = 3)) | AE: Edema peripheral (150 mg/day (n = 3)) | AE: Pyrexia (150 mg/day (n = 3)) | Grade 3-5 AE (150 mg/day (n = 3)) | Other serious AEs (150 mg/day (n = 3))
31 (97) Number (%) of participants: Any AE (Overall (N = 32))
7 (22) Number (%) of participants: Withdrawn from treatment due to AE (Overall (N = 32))
4 (100) Number (%) of participants: Any AE (100 mg/day (n = 4)) | Any AE (250 mg/day (n = 4)) | Treatment-related AE (250 mg/day (n = 4)) | Any AE (350 mg/day (n = 4))
8 (25) Number (%) of participants: AE: Diarrhea (Overall (N = 32))
5 (83) Number (%) of participants: AE: Nausea (500 mg/day (n = 6)) | AE: Vomiting (500 mg/day (n = 6)) | Treatment-related AE (500 mg/day (n = 6))
Three: participants reporting a DLT (all dose groups)
0 Number (%) of participants: AE: Decreased appetite (25 mg/day (n = 3)) | AE: Edema peripheral (25 mg/day (n = 3)) | AE: Fatigue (25 mg/day (n = 3)) | AE: Pyrexia (25 mg/day (n = 3)) | AE: Vomiting (25 mg/day (n = 3)) | AE: Cough (50 mg/day (n = 3)) | AE: Decreased appetite (50 mg/day (n = 3)) | AE: Diarrhea (50 mg/day (n = 3)) | AE: Edema peripheral (50 mg/day (n = 3)) | AE: Vomiting (50 mg/day (n = 3)) | Deaths (50 mg/day (n = 3)) | Withdrawn from treatment due to AE (50 mg/day (n = 3)) | AE: Cough (100 mg/day (n = 4)) | AE: Decreased appetite (100 mg/day (n = 4)) | AE: Diarrhea (100 mg/day (n = 4)) | AE: Nausea (100 mg/day (n = 4)) | AE: Vomiting (100 mg/day (n = 4)) | AE: Nausea (150 mg/day (n = 3)) | AE: Vomiting (150 mg/day (n = 3)) | Deaths (150 mg/day (n = 3)) | Withdrawn from treatment due to AE (150 mg/day (n = 3)) | AE: Pyrexia (250 mg/day (n = 4)) | Withdrawn from treatment due to AE (250 mg/day (n = 4)) | AE: Edema peripheral (350 mg/day (n = 4)) | Deaths (350 mg/day (n = 4)) | AE: Edema peripheral (500 mg/day (n = 6)) | Deaths (500 mg/day (n = 6)) | AE: Cough (700 mg/day (n = 5)) | AE: Pyrexia (700 mg/day (n = 5)) | Other serious AEs (700 mg/day (n = 5))
1 (25) Number (%) of participants: AE: Edema peripheral (100 mg/day (n = 4)) | AE: Pyrexia (100 mg/day (n = 4)) | Deaths (100 mg/day (n = 4)) | Withdrawn from treatment due to AE (100 mg/day (n = 4)) | AE: Cough (250 mg/day (n = 4)) | Deaths (250 mg/day (n = 4)) | Grade 3-5 AE (250 mg/day (n = 4)) | Other serious AEs (250 mg/day (n = 4)) | AE: Cough (350 mg/day (n = 4)) | AE: Diarrhea (350 mg/day (n = 4)) | AE: Pyrexia (350 mg/day (n = 4)) | AE: Vomiting (350 mg/day (n = 4)) | Other serious AEs (350 mg/day (n = 4)) | Withdrawn from treatment due to AE (350 mg/day (n = 4))
2 (67) Number (%) of participants: Other serious AEs (25 mg/day (n = 3)) | Any AE (50 mg/day (n = 3)) | AE: Fatigue (150 mg/day (n = 3))
Nineteen: no change from baseline in ECOG performance status (in vivo)
17 (53) Number (%) of participants: AE: Fatigue (Overall (N = 32)) | AE: Nausea (Overall (N = 32))
1: SAEs considered related to ESK-440 (of SAEs in nine participants, nausea)
28%: AE decreased appetite (Overall (N = 32))
